Experimental findings from PubChem BioAssay AID617 (SRMLSC, 2007) are described below.

In general, IC50 refers to the midpoint of a concentration-inhibition curve.

This experiment concerns E. coli BW25113 ΔtolC growth inhibition, OD615. The experiment in a line: E. coli ΔtolC antibacterial growth inhibition – strain BW25113 ΔtolC::kan, dose response (AID 617). An outline of the steps:
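Test system: E. coli BW25113 ΔtolC::kan bacteria / Buffer or medium: kanamycin-containing LB broth, 50 µg/mL / Compound: serial dilution series of compound / Incubation: bacterial growth with compound for 20 h, 37 °C / Measured by: OD615 / Read-out basis: growth-inhibition IC50 from four-parameter logistic curve, bounds set to 0% and 100%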
Take `O=C(Nc1cccc(S(=O)(=O)c2cccc(NC(=O)C3CC3)c2)c1)C1CC1`: the IC50 was 5.25 µM.

On to `CCCCNC(=O)c1sc(=S)n2c1[nH]c(=O)c1ccccc12`, for which the IC50 is 0.54 µM. With `c1ccc(-n2nnnc2Oc2cccc3cccnc23)cc1` the figure was 7.65 µM; with `CCOc1ccc(NS(=O)(=O)c2ccc3[nH]cc(C(=O)NC(C)CC)c(=O)c3c2)cc1` (stereo unspecified), 11.1 µM.

Consider `S=C(c1ccc(-c2ccc(Cl)c(Cl)c2)o1)N1CCOCC1`, for which the IC50 is 11.2 µM. With `Cc1cc(C(=O)OCc2nc3ccccc3s2)c(C)o1` the figure was 32.6 µM; with `Clc1ccc(C(c2nnnn2C2CCCCC2)N(Cc2cccnc2)Cc2ccco2)cc1` (stereo unspecified), 14.8 µM.

In the case of `O=C(Nc1nnc(-c2ccccc2Cl)o1)c1ccc(S(=O)(=O)N2CCCCCC2)cc1`, the IC50 is 0.16 µM.

With `COc1ccc2c(c1)OC(O)(C(F)(F)C(F)F)CC2=O` (stereo unspecified), the IC50 is 7.68 µM. Consider `CC(C)(C)N1C(=O)Cc2c1nc(N)c1c(N)nc(N3CCCCC3CO)c(C#N)c21` (stereo unspecified), for which the IC50 is 6.59 µM.

For `CS(=O)(=O)N1CCc2cc(-c3csc(NC(=O)Cc4cccs4)n3)ccc21`, the IC50 was 21.7 µM. With `COc1cccc(-c2cc(C(F)(F)F)nc(N3CCOCC3)n2)c1` the figure was 16.5 µM; with `CCCCN(C)S(=O)(=O)c1ccc(C(=O)Nc2nnc(CSC)o2)cc1`, 0.86 µM; with `Cc1ccc(C)c(S(=O)(=O)C(C#N)c2nc3ccccc3nc2N2CCOCC2)c1` (stereo unspecified), 11.6 µM.

In the case of `CCCCCC/C(=N/O)c1ccccn1`, the IC50 was 3.15 µM.

Regarding `COc1ccc(-c2[nH]ncc2-c2cnn(-c3ccccc3)c2)c(O)c1`, the concentration for half-maximal inhibition (IC50) was 12.5 µM. With `Brc1ccc(CSc2nnc(-c3cnccn3)n2Cc2ccco2)cc1` the figure was 63.4 µM; with `Cc1ccc(CN2CCSc3ccc(C(=O)N4CCN(c5ncccn5)CC4)cc32)cc1`, 17 µM; with `O=C(COc1ccccc1)Nc1ccccc1N1CCCCC1`, 25.6 µM. With `Cc1cccc(-n2ncc3c(N4CCC(C)CC4)ncnc32)c1` the figure was 13 µM; with `Cc1onc(-c2ccccc2)c1C(=O)Nc1nnc(N(C)Cc2ccccc2)s1`, 23.9 µM; with `CC1CCCCN1S(=O)(=O)c1ccc(C(=O)Nc2nnc(-c3cccs3)o2)cc1` (stereo unspecified), 0.24 µM. With `O=C(CCCSc1nc(-c2ccco2)cc(C(F)(F)F)n1)Nc1ccc2c(c1)OCO2` the figure was 4.61 µM; with `CCc1c(O)nc(SCc2ccccc2)n(C(C)CC)c1=O` (stereo unspecified), 4.28 µM; with `COc1cccc(NC(=O)Nc2nnc(N3CCCCC3C)s2)c1` (stereo unspecified), 8.43 µM.

On to `Cc1noc(C)c1S(=O)(=O)N(CCc1ccccc1)Cc1ccccc1`, for which the IC50 is 16.6 µM. With `COC(=O)c1sccc1NC(=O)c1ccc(Cl)s1` the figure was 4.02 µM; with `CCCCN1C(=O)NC(=O)C2(Cc3c(nc4c(C)cccn4c3=O)N3CCc4ccccc4C32)C1=O` (stereo unspecified), 3.2 µM; with `CCn1nc(-c2ccccc2)nc2c(=O)n(C)c(=O)nc1-2`, 2.8 µM. With `O=C(Oc1ccccc1)c1cc2ccccc2o1` the figure was 23.1 µM. With `CCOC(=O)c1c(NC(=O)CN(CC)CC)sc2c1CCC2` the figure was 13.8 µM. As to `O=C(CSc1ncnc2c1oc1ccccc12)N1CCCc2ccccc21`, the IC50 is 15.1 µM. With `Fc1ccc(Cn2nnnc2C(c2cccs2)N2CCCCCC2)cc1` (stereo unspecified) the figure was 10.5 µM; with `COc1ccc(-c2noc(CN3CCC(Cc4ccccc4)CC3)n2)cc1`, 17.2 µM; with `O=C(Nc1ccn(Cc2ccc(Cl)cc2)n1)c1ccc2c(c1)OCO2`, 7.31 µM. With `Cn1c(C(=O)N2CCN(c3cccc(C(F)(F)F)c3)CC2)cc2sccc21` the figure was 15.4 µM. `O=C(c1cccc(COc2ccc(Cl)cc2Cl)c1)N1CCN(c2ccccn2)CC1`: the IC50 was 3.82 µM. With `Cc1onc(-c2ccccc2)c1C(=O)Nc1nnc(COc2ccc(Cl)cc2)s1` the figure was 2.99 µM; with `COC(=O)C1=C(CSc2nc3ccccc3o2)NC(=O)NC1c1cc(C)ccc1C` (stereo unspecified), 13 µM.

Consider `COc1ccc(OCC(O)CNc2ccc(Br)cc2)cc1` (stereo unspecified), for which the IC50 was 12.7 µM. With `CN(Cc1ccccc1)C(=O)CSc1nc2ccccc2c(=O)n1Cc1ccco1` the figure was 10.7 µM; with `CS(=O)(=O)N(Cc1nc2sc3c(c2c(=O)[nH]1)CCCC3)C1CCCCC1`, 8.1 µM; with `Fc1ccc(-n2c(Cc3ccccc3)nnc2SCc2nc(-c3cccs3)no2)cc1`, 19.1 µM.

As for `COC(=O)c1[nH]c2ccc(C)cc2c1NS(=O)(=O)c1ccc(F)cc1`, the IC50 was 6.58 µM.

Consider `CCCOc1nc2c(c(=O)n(C)c(=O)n2C)n1Cc1cccc2ccccc12`, for which the half-inhibitory concentration (IC50) was 28.2 µM. Take `COCCn1nnnc1C(C(C)C)N(Cc1ccccc1)Cc1cc2cc(OC)ccc2[nH]c1=O` (stereo unspecified): the IC50 was 11 µM. `CCOC(=O)Cc1csc(NC(=O)c2ccc(S(=O)(=O)N3CCCCC3)cc2)n1`: the IC50 was 91.3 µM. Turning to `CCC(C)(C)n1nnnc1C(c1cc2ccc(OC)cc2[nH]c1=O)N1CCc2ccccc2C1` (stereo unspecified), the IC50 is 17.1 µM. With `O=C(c1cccc(F)c1)N1CCN(C(=O)c2cc(-c3ccc(Cl)cc3Cl)on2)CC1` the figure was 9.75 µM; with `Cc1nc2ncnn2c(N2CCN(C(c3ccccc3)c3ccccc3)CC2)c1C`, 6.96 µM; with `CCSc1nnc(NC(=O)c2nc(-c3ccccc3)n(-c3ccccc3)n2)s1`, 2.23 µM. As for `Oc1c(CN2CCCCC2)cc(COCc2ccccc2)c2cccnc12`, the IC50 was 13.2 µM. With `O=C(O)CCCC(=O)N1CCc2cc(S(=O)(=O)N3CCc4ccccc43)ccc21` the figure was 10.7 µM. As to `CCSc1nnc(NC(=O)c2ccccn2)s1`, the IC50 was 4.66 µM. Regarding `C=CCn1cc(C(=O)NCc2ccco2)c(=O)c2cc(S(=O)(=O)N3CCCCCC3)ccc21`, the IC50 was 16.1 µM.

On to `COc1cccc(-c2cc(C(=O)N3CCc4ccccc4C3)no2)c1`, for which the IC50 was 8.69 µM. With `NC1C2CN(c3nc4c(cc3F)c(=O)c(C(=O)O)cn4-c3ccc(F)cc3F)CC12` (stereo unspecified) the figure was below 0.2 µM; with `CCCc1cc(-c2[nH]ncc2-c2ccc3c(c2)OCCCO3)c(O)cc1O`, 5.48 µM; with `CCOC(=O)c1cnc(-n2nc(C)cc2C)nc1N(CC)CC`, 12.3 µM. In the case of `Cc1ccc(C)c(N2CCN(C(=O)c3ccc(NS(=O)(=O)c4c(C)noc4C)cc3)CC2)c1`, the IC50 is 13.6 µM. With `O=C(NCc1ccc2c(c1)OCO2)c1ccc(-c2ccc(Cl)cc2)o1` the figure was 5.02 µM; with `c1coc(CNc2nc(N3CCCCC3)nc3ccccc23)c1`, 16.9 µM; with `Fc1ccc(-c2cc(C(F)(F)F)nc(NCC3CCCO3)n2)cc1` (stereo unspecified), 20.7 µM. Regarding `O=S1(=O)Nc2c(ccc3cccnc23)-c2ccccc21`, the IC50 was 1.31 µM. With `Cc1ccc(C)c2[nH]c(=O)c(CN(CC3CCCO3)S(=O)(=O)c3ccc4c(c3)OCCO4)cc12` (stereo unspecified) the figure was 38.6 µM; with `N#Cc1c(N)oc(-c2ccc3c(c2)OCO3)c1-c1ccc2c(c1)OCO2`, 49.9 µM. With `CCCC1=C(C(=O)OCC)C(c2cc(Cl)cc(OC)c2OCC(=O)OCC)NC(=O)N1` (stereo unspecified) the figure was 24.5 µM; with `CN(C)c1ccc(/C=N/n2ncc3ccccc32)cc1`, 34.6 µM. With `Cc1nc2c(C(=O)NCCC3=CCCCC3)c[nH]n2c(=O)c1Cl` the figure was 8.36 µM; with `CCSCC1COC(c2cccn2Cc2ccc(C)cc2)=N1` (stereo unspecified), 39.4 µM; with `N=c1c2c(-c3ccccc3)c(-c3ccccc3)n(Cc3ccco3)c2ncn1Cc1ccco1`, 4.32 µM. In the case of `Cn1nc(-c2ccc(N3CCOCC3)c(NC(=O)COc3ccccc3)c2)c2ccccc2c1=O`, the IC50 was 8.7 µM.

In the case of `N#Cc1ccc(NC(=O)Nc2ccc(Cl)cc2)cc1`, the IC50 is 0.52 µM.

Take `COc1ccccc1N1CCN(C(c2ccccc2Cl)c2nnnn2C(C)(C)C)CC1` (stereo unspecified): the IC50 was 27.6 µM. With `Cn1c(-c2ccccc2)cc2c3no[n+]([O-])c3ccc21` the figure was 5.09 µM. With `CCC1CCCCN1S(=O)(=O)c1ccc2c(c1)CCN2C(=O)C1CCC1` (stereo unspecified) the figure was 14.7 µM. With `O=C(c1ccc(COc2ccc(Cl)cc2)o1)N1CCN(Cc2ccc3c(c2)OCO3)CC1` the figure was 5.35 µM. As for `Cc1ccc2[nH]c(=O)c(CN(Cc3ccc4c(c3)OCO4)Cc3nnnn3C3CCCC3)cc2c1`, the IC50 is 42.3 µM. Take `Cc1ccccc1OCCCN1C(=O)C(=O)c2cccc(C)c21`: the IC50 was 103 µM. In the case of `CCCCCOC(=O)c1ccc(NC(=O)c2ccco2)cc1`, the IC50 was 6.52 µM.

For `C=C(C)COc1ccc(-c2ncncc2Oc2ccc(OC)cc2)c(O)c1`, the IC50 is 14 µM.

Turning to `CCOC(=O)c1ccc(NC(=O)CCc2nc(-c3ccccc3Cl)no2)cc1`, the IC50 is 10.4 µM. With `CCCN(CCC)c1nc2ccccc2nc1C(C#N)C(=O)OCCOC` (stereo unspecified) the figure was 15.7 µM.

As to `Clc1ccc(COC(Cn2ccnc2)c2ccc(Cl)cc2Cl)c(Cl)c1` (stereo unspecified), the half-maximal inhibitory concentration (IC50) was 3.22 µM. For `CN1CCN(CC(=O)N2CCn3c4c(c5cc(C6CCCCC6)ccc53)CCCC42)CC1` (stereo unspecified), the IC50 is 66.7 µM. With `O=C(Nc1nc(-c2ccccc2)ns1)c1cccs1` the figure was 28.4 µM; with `Cc1cc(N2CCN(c3ccccc3)CC2)nc(-n2nc(C)cc2C)n1`, 7.6 µM; with `CC(=O)c1c(O)cc(C)n(Nc2nc(C)cc(C)n2)c1=O`, 13.1 µM. With `O=S(=O)(Nc1nnc(-c2ccccc2)s1)c1ccc(Cl)cc1` the figure was 3.74 µM; with `Cc1cc(Nc2ccccc2)n(-c2nc3ccccc3[nH]2)n1`, 4.9 µM; with `CC1Cc2ccccc2N1C(=O)Cn1c(=O)oc2cc(S(=O)(=O)NC3CCCC3)ccc21` (stereo unspecified), 4.39 µM.

Regarding `CCOC(=O)c1csc(Nc2nc3ccc(F)cc3s2)n1`, the IC50 is 5.89 µM. `N#Cc1nc(COc2ccccc2F)oc1NCCc1ccccc1`: the IC50 was 16.7 µM.

As to `CCCOc1ccc(C2C(C(=O)c3ccc(C)o3)=C(O)C(=O)N2Cc2cccnc2)cc1` (stereo unspecified), the IC50 is 36.1 µM.

Take `Cc1nn(-c2ccccc2)c(Cl)c1C(=O)Nc1nnc(C2CCCC2)s1`: the IC50 is 8.48 µM. With `CCn1c(Cn2nnc(-c3ccccc3)n2)nnc1SCc1ccc(Cl)c(Cl)c1` the figure was 7.77 µM.
